Measured values: ChEMBL document CHEMBL2021785, “Compounds of Alpinia katsumadai as potential efflux inhibitors in Mycobacterium smegmatis” (2012)
In brackets after ≈: the same amount, converted by molar mass.

What was measured:
[1] = system: Mycolicibacterium smegmatis; experiment: Antibacterial activity against Mycobacterium smegmatis mc2 155 after 72 hrs by MTT assay; type: functional; conditions: str. MC2 155, 72 h
Procedure, shortened: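 Broth dilution in Mueller-Hinton broth; compounds dissolved in DMSO, two-fold serial dilutions; inoculum adjusted to McFarland 0.5 and diluted to final 5 × 10^5 cfu/mL; cells pre-grown on Columbia blood agar with 5% horse blood, 37 °C, 72 h. Plates incubated 37 °C for 72 h; MIC read after MTT as lowest concentration inhibiting growth.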

[2] = system: Mycolicibacterium smegmatis MC2 155; experiment: Inhibition of Multidrug resistance efflux pump in Mycobacterium smegmatis mc2 155 assessed as modulation of EtBr-mediated antibacterial activity measuring ratio of EtBr MIC to EtBr and compound MIC at 64 mg/L after 72 hrs by MTT assay
Procedure, shortened: (§1)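 Checkerboard-type modulation by broth dilution in MHB with DMSO-dissolved modulators: either modulator held constant (half its MIC) with two-fold serially diluted antibiotic/EtBr, or antibiotic fixed with modulator serially diluted. Final inoculum 5 × 10^5 cfu/mL, 37 °C, 72 h, MTT read-out. Modulation factor quantifies shift in antibiotic/EtBr MIC; FICI assesses combination effect.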

[3] = system: Mycolicibacterium smegmatis MC2 155; experiment: Inhibition of Multidrug resistance efflux pump in Mycobacterium smegmatis mc2 155 assessed as modulation of ciprofloxacin-mediated antibacterial activity measuring ratio of ciprofloxacin MIC to ciprofloxacin and compound MIC at 64 mg/L after 72 hrs by MTT assay; procedure, shortened: as §1
[4] = system: Mycolicibacterium smegmatis MC2 155; experiment: Inhibition of Multidrug resistance efflux pump in Mycobacterium smegmatis mc2 155 assessed as modulation of ethambutol-mediated antibacterial activity measuring ratio of ethambutol MIC to ethambutol and compound MIC at 64 mg/L after 72 hrs by MTT assay; procedure, shortened: as §1
[5] = system: Mycolicibacterium smegmatis MC2 155; experiment: Inhibition of Multidrug resistance efflux pump in Mycobacterium smegmatis mc2 155 assessed as modulation of isoniazid-mediated antibacterial activity measuring ratio of isoniazid MIC to isoniazid and compound MIC at 64 mg/L after 72 hrs by MTT assay; procedure, shortened: as §1
[6] = system: Mycolicibacterium smegmatis MC2 155; experiment: Inhibition of Multidrug resistance efflux pump in Mycobacterium smegmatis mc2 155 assessed as modulation of rifampicin-mediated antibacterial activity measuring ratio of rifampicin MIC to rifampicin and compound MIC at 64 mg/L after 72 hrs by MTT assay; procedure, shortened: as §1
[7] = system: Mycolicibacterium smegmatis MC2 155; experiment: Inhibition of Multidrug resistance efflux pump in Mycobacterium smegmatis mc2 155 assessed as modulation of EtBr-mediated antibacterial activity measuring fractional inhibitory concentration index at 64 mg/L after 72 hrs by MTT assay; procedure, shortened: as §1
[8] = system: Mycolicibacterium smegmatis MC2 155; experiment: Inhibition of Multidrug resistance efflux pump in Mycobacterium smegmatis mc2 155 assessed as modulation of rifampicin-mediated antibacterial activity measuring fractional inhibitory concentration index at 64 mg/L after 72 hrs by MTT assay; procedure, shortened: as §1
[9] = system: Mycolicibacterium smegmatis MC2 155; experiment: Inhibition of Multidrug resistance efflux pump in Mycobacterium smegmatis mc2 155 assessed as EtBr accumulation measuring relative fluorescence at half the MIC measured for 60 mins by spectrophotometry relative to control
Procedure, shortened: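 Overnight 7H9/ADC culture (37 °C, 100 rpm) centrifuged and resuspended in PBS with 0.05% Tween 80 to OD600 0.4. Cells mixed 1:1 with test solutions containing 0.5 mg/L EtBr and 0.4% glucose, compounds from MIC down to 1/16 MIC. Fluorescence (ex 531/em 590 nm) read every 50 s at 37 °C for 60 min; repeated at least three times.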

[10] = system: Mycolicibacterium smegmatis MC2 155; experiment: Inhibition of Multidrug resistance efflux pump in Mycobacterium smegmatis mc2 155 assessed as inhibition of EtBr efflux measuring normalized fluorescence at half the MIC measured for 60 mins by spectrophotometry relative to control
[11] = system: Mycolicibacterium smegmatis MC2 155; experiment: Inhibition of Multidrug resistance efflux pump in Mycobacterium smegmatis mc2 155 assessed as modulation of EtBr-mediated antibacterial activity measuring reduction in MIC at 1/2 of MIC after 72 hrs by MTT assay relative to control; procedure, shortened: as §1
[12] = system: Mycolicibacterium smegmatis MC2 155; experiment: Inhibition of Multidrug resistance efflux pump in Mycobacterium smegmatis mc2 155 assessed as modulation of ethambutol-mediated antibacterial activity measuring reduction in MIC at 1/2 of MIC after 72 hrs by MTT assay relative to control; procedure, shortened: as §1
[13] = system: Mycolicibacterium smegmatis MC2 155; experiment: Inhibition of Multidrug resistance efflux pump in Mycobacterium smegmatis mc2 155 assessed as modulation of EtBr-mediated antibacterial activity measuring ratio of EtBr MIC to EtBr and compound MIC at 4 mg/L after 72 hrs by MTT assay; procedure, shortened: as §1
[14] = system: Mycolicibacterium smegmatis MC2 155; experiment: Inhibition of Multidrug resistance efflux pump in Mycobacterium smegmatis mc2 155 assessed as modulation of isoniazid-mediated antibacterial activity measuring ratio of isoniazid MIC to isoniazid and compound MIC at 4 mg/L after 72 hrs by MTT assay; procedure, shortened: as §1
[15] = system: Mycolicibacterium smegmatis MC2 155; experiment: Inhibition of Multidrug resistance efflux pump in Mycobacterium smegmatis mc2 155 assessed as modulation of rifampicin-mediated antibacterial activity measuring ratio of rifampicin MIC to rifampicin and compound MIC at 4 mg/L after 72 hrs by MTT assay; procedure, shortened: as §1
[16] = system: Mycolicibacterium smegmatis MC2 155; experiment: Inhibition of Multidrug resistance efflux pump in Mycobacterium smegmatis mc2 155 assessed as modulation of rifampicin-mediated antibacterial activity measuring reduction in MIC at 1/2 of MIC after 72 hrs by MTT assay relative to control; procedure, shortened: as §1
[17] = system: Mycolicibacterium smegmatis MC2 155; experiment: Inhibition of Multidrug resistance efflux pump in Mycobacterium smegmatis mc2 155 assessed as modulation of EtBr-mediated antibacterial activity measuring ratio of EtBr MIC to EtBr and compound MIC at 32 mg/L after 72 hrs by MTT assay; procedure, shortened: as §1
[18] = system: Mycolicibacterium smegmatis MC2 155; experiment: Inhibition of Multidrug resistance efflux pump in Mycobacterium smegmatis mc2 155 assessed as modulation of ciprofloxacin-mediated antibacterial activity measuring ratio of ciprofloxacin MIC to ciprofloxacin and compound MIC at 32 mg/L after 72 hrs by MTT assay; procedure, shortened: as §1
[19] = system: Mycolicibacterium smegmatis MC2 155; experiment: Inhibition of Multidrug resistance efflux pump in Mycobacterium smegmatis mc2 155 assessed as modulation of ethambutol-mediated antibacterial activity measuring ratio of ethambutol MIC to ethambutol and compound MIC at 32 mg/L after 72 hrs by MTT assay; procedure, shortened: as §1
[20] = system: Mycolicibacterium smegmatis MC2 155; experiment: Inhibition of Multidrug resistance efflux pump in Mycobacterium smegmatis mc2 155 assessed as modulation of isoniazid-mediated antibacterial activity measuring ratio of isoniazid MIC to isoniazid and compound MIC at 32 mg/L after 72 hrs by MTT assay; procedure, shortened: as §1
[21] = system: Mycolicibacterium smegmatis MC2 155; experiment: Inhibition of Multidrug resistance efflux pump in Mycobacterium smegmatis mc2 155 assessed as modulation of rifampicin-mediated antibacterial activity measuring ratio of rifampicin MIC to rifampicin and compound MIC at 32 mg/L after 72 hrs by MTT assay; procedure, shortened: as §1
[22] = system: Mycolicibacterium smegmatis MC2 155; experiment: Inhibition of Multidrug resistance efflux pump in Mycobacterium smegmatis mc2 155 assessed as modulation of EtBr-mediated antibacterial activity measuring fractional inhibitory concentration index at 32 mg/L after 72 hrs by MTT assay; procedure, shortened: as §1
[23] = system: Mycolicibacterium smegmatis MC2 155; experiment: Inhibition of Multidrug resistance efflux pump in Mycobacterium smegmatis mc2 155 assessed as modulation of rifampicin-mediated antibacterial activity measuring fractional inhibitory concentration index at 32 mg/L after 72 hrs by MTT assay; procedure, shortened: as §1

Question: How did the MIC [1] turn out when `O=C1C[C@@H](c2ccccc2)Oc2cc(O)cc(O)c21` [PINOCEMBRIN] was run?
Answer: Its MIC is 128 µg/mL (≈ 499 µM).

Question: And the Ratio [2]?
Answer: Its Ratio is 4.

Question: And the Ratio [3]?
Answer: The Ratio was 1.

Question: What about the Ratio [4] of the same compound?
Answer: Its Ratio is 2.

Question: And the Ratio [5]?
Answer: Its Ratio is 1.

Question: What about the Ratio [6] of the same compound?
Answer: Its Ratio is 2.

Question: What about the fractional inhibitory concentration index (FICI) [7] of the same compound?
Answer: Its fractional inhibitory concentration index (FICI) is 0.5.

Question: What about the fractional inhibitory concentration index (FICI) [8] of the same compound?
Answer: The fractional inhibitory concentration index (FICI) was 1.5.

Question: And the RFU [9]?
Answer: The RFU was 11200.

Question: What about the normalized EtBr fluorescence relative to control [10] of the same compound?
Answer: Its normalized EtBr fluorescence relative to control is 0.765.

Question: And the fold change (FC) [11]?
Answer: The fold change (FC) was 4.

Question: What about the fold change (FC) [12] of the same compound?
Answer: The fold change (FC) was 2.

Question: What does the source list for `CCCCCCCCCCCCCCCC(=O)O` [PALMITIC ACID]?
Answer: MIC [1]: 128 µg/mL (≈ 499 µM); Ratio [2]: 1; Ratio [5]: 0.5

Question: With `CCCCCCCC/C=C\CCCCCCCC(=O)O` [OLEIC ACID] as the compound, how does the MIC [1] read?
Answer: The MIC was 8 µg/mL (≈ 28.3 µM).

Question: What about the Ratio [13] of the same compound?
Answer: Its Ratio is 1.

Question: And the Ratio [14]?
Answer: The Ratio was 1.

Question: What about the Ratio [15] of the same compound?
Answer: The Ratio was 4.

Question: Which MIC [1] does the source give for `CC/C=C\C/C=C\C/C=C\CCCCCCCC(=O)O` [LINOLENIC ACID] here?
Answer: Its MIC is 8 µg/mL (≈ 28.7 µM).

Question: What about the Ratio [13] of the same compound?
Answer: The Ratio was 4.

Question: And the Ratio [14]?
Answer: The Ratio was 1.

Question: And the Ratio [15]?
Answer: The Ratio was 4.

Question: And the fold change (FC) [11]?
Answer: Its fold change (FC) is 4.

Question: What about the fold change (FC) [16] of the same compound?
Answer: Its fold change (FC) is 4.

Question: For `CC[C@@H](CO)NCCN[C@@H](CC)CO` [ETHAMBUTOL], which MIC [1] is on record?
Answer: The MIC was 1 µg/mL (≈ 4.89 µM).

Question: For `O=C(O)c1cn(C2CC2)c2cc(N3CCNCC3)c(F)cc2c1=O` [CIPROFLOXACIN], which MIC [1] is on record?
Answer: The MIC was 0.125 µg/mL (≈ 0.377 µM).

Question: With `CN(C)CCCN1c2ccccc2Sc2ccc(Cl)cc21` [CHLORPROMAZINE] as the compound, how does the MIC [1] read?
Answer: Its MIC is 64 µg/mL (≈ 201 µM).

Question: Which MIC [1] does the source give for `O=C(CCc1ccccc1)C[C@@H](O)/C=C/c1ccccc1` here?
Answer: The MIC was 64 µg/mL (≈ 228 µM).

Question: And the Ratio [17]?
Answer: Its Ratio is 8.

Question: What about the Ratio [18] of the same compound?
Answer: Its Ratio is 2.

Question: What about the Ratio [19] of the same compound?
Answer: Its Ratio is 1.

Question: And the Ratio [20]?
Answer: The Ratio was 1.

Question: And the Ratio [21]?
Answer: The Ratio was 4.

Question: What about the fractional inhibitory concentration index (FICI) [22] of the same compound?
Answer: Its fractional inhibitory concentration index (FICI) is 0.25.

Question: What about the fractional inhibitory concentration index (FICI) [23] of the same compound?
Answer: Its fractional inhibitory concentration index (FICI) is 0.75.

Question: And the RFU [9]?
Answer: The RFU was 15100.

Question: And the normalized EtBr fluorescence relative to control [10]?
Answer: Its normalized EtBr fluorescence relative to control is 0.72.

Question: What about the fold change (FC) [11] of the same compound?
Answer: Its fold change (FC) is 4.

Question: What about the fold change (FC) [16] of the same compound?
Answer: Its fold change (FC) is 4.
